The record followed here is ChEMBL document CHEMBL1157859, “Synthesis of some new pyrimido[2',1':2,3]thiazolo[4,5-b]quinoxaline derivatives as anti-inflammatory and analgesic agents” (2010).

What all share (type): functional
Assay [1] concerns Rattus norvegicus. The assay can be described thus: Antiinflammatory activity in Sprague-Dawley rat assessed as protection against carrageenan-induced paw edema at 20 mg/kg, po administered 1 hr before carrageenan challenge measured after 2 hrs. The method, boiled down: (§1)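 Female Sprague–Dawley rats, fasted 18 h, 6 per group. Given 20 mg/kg orally as an aqueous suspension in distilled water, 1 h before 0.1 mL of 1% w/v carrageenan injected subcutaneously into the left hind footpad. Paw volume was read by mercury plethysmometer before injection and hourly for 4 h. Inhibition % = (Ec − Et)/Ec from edema rates; mean ± S.E, n = 6.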

Assay [2] concerns Mus musculus. The assay is described as follows: Analgesic activity in Swiss albino mouse assessed as protection against acetic acid-induced writhing at 20 mg/kg, po after 1 hr. On the technique in general: An intraperitoneal irritant provokes the stretching counted in writhing tests.
Assay [3] has as its system Rattus norvegicus. The assay can be described thus: Antiinflammatory activity in Sprague-Dawley rat assessed as protection against carrageenan-induced paw edema at 20 mg/kg, po administered 1 hr before carrageenan challenge measured after 3 hrs. The method, boiled down: as §1
For orientation: In the carrageenan paw model, swelling and tenderness develop within hours.

Assay [4] deals with Mus musculus. The assay can be described thus: Analgesic activity in Swiss albino mouse assessed as protection against acetic acid-induced writhing at 20 mg/kg, po after 30 mins. The method, boiled down:
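Swiss mice (25–30 g, both sexes), fasted 16 h, 6 per group. Dosed orally at 20 mg/kg as an aqueous suspension; controls got distilled water. After 30 min, 0.7% aqueous acetic acid was given at 10 mL/kg. Writhes were counted for 20 min. % protection = (control mean − treated mean)/control mean × 100.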

For assay [5], the system named is Mus musculus. The assay can be described thus: Analgesic activity in Swiss albino mouse assessed as protection against acetic acid-induced writhing at 20 mg/kg, po after 2 hrs.
Assay [6] deals with Mus musculus. The assay is described as follows: Analgesic activity in Swiss albino mouse assessed as protection against acetic acid-induced writhing at 20 mg/kg, po after 3 hrs.
In assay [7] the test system is Rattus norvegicus. The assay can be described thus: Antiinflammatory activity in Sprague-Dawley rat assessed as protection against carrageenan-induced paw edema at 20 mg/kg, po administered 1 hr before carrageenan challenge measured after 1 hr. The method, boiled down: as §1
Assay [8] deals with Mus musculus. The assay can be described thus: Analgesic activity in Swiss mouse at 20 mg/kg, po assessed as reaction time after 30 mins by hot plate method. The method, boiled down: (§2)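 Swiss mice (25–30 g, both sexes), 6 per group, given an oral aqueous suspension at 20 mg/kg. Reaction time on a hot plate was taken as the interval to hind-paw licking or jumping, with a 60 s cut-off. It was measured before dosing (0 min) and at 15, 30, 60 and 90 min after treatment. Mean of six animals.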
On the technique in general: Hot-plate and tail-flick tests time the reaction to a heat stimulus.

In assay [9] the test system is Mus musculus. The assay is described as follows: Analgesic activity in Swiss mouse at 20 mg/kg, po assessed as reaction time after 60 mins by hot plate method. The method, boiled down:
as §2

For assay [10], the system named is Mus musculus. The assay can be described thus: Analgesic activity in Swiss mouse at 20 mg/kg, po assessed as reaction time after 90 mins by hot plate method. Put shortly: as §2

For the molecule `O=c1cc(/N=C/c2ccncc2)nc2sc3nc4ccccc4nc3n12`, the Activity in [1] turned out to be 54.2%; in assay [2] it was 64.1%; in assay [3] it was 33.4%; in assay [4] it was 60.2%; in assay [5] it was 68.2%; in assay [6], 51.1%. For the same molecule, the Activity in assay [7] came to 51.1%. Besides, the values for the Time in assay [8], in assay [9] and in [10] were 9.66 s, 9.82 s and 10.4 s, respectively.

Take `Nc1cc(=O)[nH]c(Sc2nc3ccccc3nc2Cl)n1`: the Activity came to 58.3% in assay [1]; 73% in [2]; 41.3% in [3]; 68% in [4]; 75.4% in [5]; 57.2% in assay [6]. Moreover, the Activity in [7] was determined as 58.8%. In addition, the Time in assay [8] stood at 8.42 s; in assay [9] it was 9.41 s; in assay [10] it was 10.7 s.

On to `Nc1cc(=O)n2c(n1)sc1nc3ccccc3nc12`, for which the Activity stood at 61% in assay [1]; 68% in [2]; 41.2% in assay [3]; 60.4% in assay [4]; 73.3% in assay [5]; 46.3% in assay [6]. Further, the Activity in [7] is listed as 55.3%. In addition, the values for the Time in [8], in [9] and in assay [10] were 8.42 s, 9.41 s and 10.7 s, respectively.

`O=c1c2cc3ccccc3nc2nc2sc3nc4ccccc4nc3n12`: the Activity is reported as 47.6% in assay [1]; 46% in [2]; 37.6% in [3]; 40.4% in assay [4]; 47.8% in assay [5]; 35.2% in [6]. For the same molecule, in [7], the Activity was found to be 45.3%. Also, the Time came out at 8.84 s in assay [8], 10.6 s in assay [9] and 10.9 s in [10].

For `O=c1c2cc3c(nc2nc2sc4nc5ccccc5nc4n12)CCCC3`, the Activity in assay [1] was determined as 41.3%; in assay [2], 45%; in [3], 24.3%; in [4] it was 42.2%; in assay [5], 45.1%; in assay [6], 34.7%. Also, the Activity in assay [7] is 38.8%. For the same molecule, the Time in [8] was 8.4 s; in assay [9], 10.4 s; in assay [10], 10.7 s.

As to `O=c1c2ccccc2[nH]c2nc3sc4nc5ccccc5nc4n3c(=O)c12`, the Activity in [1] is recorded as 41.5%; in assay [2] it was 49%; in assay [3] it was 30.1%; in assay [4], 42.5%; in assay [5], 53.1%; in assay [6] it was 38.4%. For the same molecule, the Activity in assay [7] turned out to be 40.2%. For the same molecule, the Time was found to be 8.16 s in [8], 9.78 s in assay [9] and 10.1 s in [10].

Turning to `O=c1c2ccc(Cl)cc2[nH]c2nc3sc4nc5ccccc5nc4n3c(=O)c12`, the Activity in assay [1] worked out at 48%; in assay [2], 51%; in assay [3], 31.5%; in [4], 40.5%; in assay [5] it was 47.3%; in [6] it was 38.3%. In addition, the Activity in [7] is on record as 43.1%. Also, the Time was determined as 7.07 s in assay [8], 9.5 s in assay [9] and 12.7 s in assay [10].

For the molecule `Cc1nn(-c2ccccc2)c2nc3nc4sc5nc6ccccc6nc5n4c(=O)c3cc12`, the Activity in assay [1] is 56.1%; in assay [2], 52%; in [3], 33.8%; in assay [4], 45.7%; in [5], 58.3%; in assay [6] it was 35.5%. The Activity in assay [7] was 48.6%. The Time in [8] was found to be 7.55 s; in [9], 8.6 s; in assay [10] it was 12 s.

With `Cc1cc(C)c2c(N)c3c(=O)n4c(nc3nc2n1)sc1nc2ccccc2nc14`, the Activity in assay [1] is 60.4%; in [2], 75%; in [3], 45.5%; in assay [4], 72.2%; in assay [5] it was 76.2%; in assay [6] it was 60.3%. Besides, the Activity in [7] came out at 58.5%. The results for the Time in assay [8], in assay [9] and in assay [10] were 10.1 s, 10.7 s and 7.62 s, respectively.

With `O=c1c2c(-c3ccccc3)c3c(nc2nc2sc4nc5ccccc5nc4n12)/C(=C\c1ccccc1)CCC3`, the Activity in assay [1] was determined as 43.8%; in assay [2], 47%; in assay [3], 31.9%; in assay [4], 42.4%; in [5], 50.3%; in [6] it was 38.6%. The Activity in [7] was determined as 41.3%. The Time in [8] came out at 7.51 s; in [9], 8.86 s; in [10] it was 10.4 s.

For the molecule `O=c1c2c(-c3ccc(Cl)cc3)c3c(nc2nc2sc4nc5ccccc5nc4n12)/C(=C\c1ccc(Cl)cc1)CCC3`, the Activity amounted to 43.2% in assay [1]; 53% in [2]; 38.2% in assay [3]; 45% in assay [4]; 55.6% in assay [5]; 36.3% in assay [6]. For the same molecule, the Activity in assay [7] stood at 45.7%. The results for the Time in [8], in assay [9] and in assay [10] were 8.61 s, 9.06 s and 9.22 s, respectively.

For `COc1ccc(/C=C2/CCCc3c2nc2nc4sc5nc6ccccc6nc5n4c(=O)c2c3-c2ccc(OC)cc2)cc1`, the Activity is listed as 52.2% in assay [1]; 53% in assay [2]; 40.1% in assay [3]; 51.4% in [4]; 56.5% in assay [5]; 38.6% in assay [6]. Besides, the Activity in assay [7] worked out at 48%. Besides, the Time in [8] turned out to be 8.67 s; in [9], 9.82 s; in assay [10] it was 10.4 s.

For the molecule `O=C([O-])Cc1ccccc1Nc1c(Cl)cccc1Cl.[Na+]` [DICLOFENAC SODIUM], the Activity in [1] came out at 60.3%; in [2], 55.2%; in assay [3], 42%; in assay [4], 46%; in [5], 62%; in assay [6], 39%. Moreover, the Activity in assay [7] was 52.4%. Moreover, the results for the Time in assay [8], in [9] and in [10] were 10 s, 11.4 s and 13.2 s, respectively.
